Test results taken from ChEMBL document CHEMBL1909634, “Vitamin B6s inhibit oxidative stress caused by Alzheimer's disease-related Cu(II)-β-amyloid complexes-cooperative action of phospho-moiety” (Bioorg Med Chem Lett, 2011).
Structures can show the parent of a compound that is named as a salt. One block for each compound: values may come before it.

Assays:
Type in all cases: functional
[1] = Competitive inhibition of Cu2-amyloid beta (1 to 20) complex-induced DTBC oxidation by spectrophotometry
Outline: (§1)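 Cu(II)–Aβ complex formed just before assay by mixing stoichiometric Cu(II) and peptide at μM level in the reaction solution. Several concentrations of DTBC or THB substrate are incubated with a constant Cu(II)–Aβ concentration in 0.1 M HEPES, pH 7.4, 25 °C. Ki is obtained from Lineweaver–Burk analysis assuming competitive inhibition.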

[2] = Competitive inhibition of Cu2-amyloid beta (1 to 16) complex-induced DTBC oxidation by spectrophotometry; outline: as §1
[3] = Competitive inhibition of Cu2-amyloid beta (1 to 20) complex-induced THB oxidation by spectrophotometry; outline: as §1
[4] = Inhibition of Cu2-amyloid beta (1 to 40) complex-induced dopamine oxidation by spectrophotometry
Outline: (§2)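 Cu(II)–Aβ prepared fresh from stoichiometric Cu(II) and peptide at μM level. Dopamine oxidation (1.0 mM for inhibition plots; varied for Lineweaver–Burk) is catalysed by 2.0 μM Cu–Aβ1-40, 3.0 μM Cu–Aβ1-16, or 3.0 or 17.0 μM Cu–Aβ1-20, in 0.1 M HEPES pH 7.4, 25 °C. Inhibitor is titrated to give IC50. Ki comes from a 1/v vs 1/[dopamine] plot, competitive model.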

[5] = Inhibition of Cu2-amyloid beta (1 to 20) complex-induced dopamine oxidation by spectrophotometry; outline: as §2
[6] = Competitive inhibition of full-length Cu2-amyloid beta (1 to 40) complex-induced dopamine oxidation by Lineweaver-Burk plot analysis; outline: as §2
[7] = Inhibition of Cu2-amyloid beta (1 to 16) complex-induced dopamine oxidation by spectrophotometry; outline: as §2
[8] = Inhibition of Cu2-amyloid beta (1 to 16) complex-induced DTBC oxidation by spectrophotometry; outline: as §1
[9] = Inhibition of Cu2-amyloid beta (1 to 16) complex-induced THB oxidation by spectrophotometry; outline: as §1

Ki [1]: 0.2 mM
Ki [2]: 0.13 mM
SMILES: Cc1ncc(COP(=O)(O)O)c(C=O)c1O [PYRIDOXAL PHOSPHATE ANHYDROUS]

Ki [3]: 2.8 mM
Ki [1]: 1.12 mM
Ki [2]: 0.67 mM
SMILES: Cc1ncc(CO)c(C=O)c1O [PYRIDOXAL]

IC50 [4]: 7 mM
IC50 [5]: 7 mM
Ki [5]: 1.4 mM
Ki [6]: 1.42 mM
IC50 [7]: 7 mM
SMILES: Cc1ncc(CO)c(CN)c1O [PYRIDOXAMINE]

Ki [8]: 5.05 mM
Ki [5]: 8.29 mM
Ki [9]: 8.67 mM
Ki [7]: 5.56 mM
SMILES: Cc1ncc(CO)c(CO)c1O [PYRIDOXINE HYDROCHLORIDE]
